# Source: PubChem BioAssay
# An excerpt weighted towards active compounds, which were near 1.6% of everything screened.
# GSTO1 inh = counter-screen for RBBP9 inhibitors: inhibitors of human GSTO1 | inhibition, % at 5.96 µM | actives 1.1% (n = 300,000) | P78417 | AID 1974 | recombinant GSTO1, activity-based probe fluorescence polarization;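 active = inhibition above the campaign mean inhibition plus 3 SD, cut at about 35% in these data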
# Target sequence (P78417 whole entry, looked up): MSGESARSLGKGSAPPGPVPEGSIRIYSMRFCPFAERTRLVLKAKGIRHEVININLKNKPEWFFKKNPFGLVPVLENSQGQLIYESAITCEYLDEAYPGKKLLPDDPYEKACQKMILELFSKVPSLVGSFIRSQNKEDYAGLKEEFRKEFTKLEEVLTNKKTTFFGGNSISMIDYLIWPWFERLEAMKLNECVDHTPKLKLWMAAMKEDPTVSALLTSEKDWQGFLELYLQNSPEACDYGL
# PAD4 inh = PAD4 (human) enzyme inhibition. Q9UM07. recombinant PAD4, RCA probe fluorescence polarization. inhibition, % at 6.36 µM. actives 0.41% (n = 330,000);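 active = percent inhibition above a cutoff equal to the mean of all tested compounds plus 3 SD, cut at about 15% in these data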
# TDP2 absorb = blocks human TDP2 phosphodiesterase activity; O95551; recombinant TDP2, T5PNP hydrolysis, p-nitrophenol absorbance 415 nm; inhibition, % at 12.8 µM; actives 0.34% (n = 370,000);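 active = inhibition above the mean of all tested compounds plus 3 SD, set per campaign, cut at about 25% in these data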
# Target sequence (O95551 whole entry, looked up): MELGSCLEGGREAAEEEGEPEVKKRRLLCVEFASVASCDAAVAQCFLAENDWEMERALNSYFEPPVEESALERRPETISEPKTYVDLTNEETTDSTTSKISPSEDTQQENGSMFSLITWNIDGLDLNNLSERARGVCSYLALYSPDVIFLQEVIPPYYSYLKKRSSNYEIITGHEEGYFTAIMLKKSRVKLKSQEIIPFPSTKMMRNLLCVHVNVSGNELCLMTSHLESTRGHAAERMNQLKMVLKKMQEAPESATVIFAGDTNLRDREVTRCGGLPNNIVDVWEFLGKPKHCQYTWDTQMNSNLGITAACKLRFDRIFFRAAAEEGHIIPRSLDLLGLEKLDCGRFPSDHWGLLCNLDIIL
#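 Incubation: 2 h at 37 °C; Test system: recombinant human TDP2; Quantity: enzyme 120 nM; Read-out basis: percent inhibition; Medium: 50 mM Tris-HCl pH 7.5 with Mg2+, KCl, DTT, BSA; Repeats: single replicate; Compound: 12.8 µM single point, 1% DMSO; Signal: epi absorbance; Reagent: 5 mM T5PNP chromogenic substrate; Benchmarks: no-enzyme high, DMSO-plus-enzyme low.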
# HKDC1 inhibitor = blocks human hexokinase HKDC1 activity | Q2TB90 | recombinant HKDC1, G6PDH/diaphorase resazurin coupled fluorescence | inhibition, % at 20 µM | actives 0.16% (n = 340,000) | AID 493160;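 active = inhibition above about 35% when tested at 20 µM, limit read from the data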
#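 Test system: recombinant HKDC1 (HK5) hexokinase enzyme, produced in-house / Doses: 20 µM test compound, 1% DMSO / Timing: 90 min, room temperature / Detection: G6PDH/diaphorase-coupled fluorescence, 1 mM NADP, 100 µM resazurin, 525/613 nm / Control set: DMSO wells with and without enzyme mix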
# Fh CTSL1 inh = blocks F. hepatica cathepsin L1 in PFM18AAP counter-screen; recombinant F. hepatica cathepsin L1, Z-Leu-Arg-MCA fluorescence; inhibition, % at 5.96 µM; actives 0.49% (n = 300,000); AID 1906;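 active = inhibition above the mean of all tested compounds plus 3 SD, set per screening campaign, cut at about 17% in these data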
# UCH37 inh = blocks the human deubiquitinase UCH37. Q9Y5K5. purified proteasome/UCH37, Ub-AMC cleavage fluorescence. inhibition, % (test concentration not listed). actives 0.33% (n = 330,000). AID 588478;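 active = mean inhibition over replicate wells above about 20%, limit read from the data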
#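 system = Proteasome-associated human UCH37 deubiquitinase | amount = 0.15 nM proteasome as dispensed | medium = pH 7.4 Tris-HCl (50 mM) with ovalbumin, ATP-MgCl2, DTT | incubation = 30 min preincubation with enzyme, 25 min cleavage at room temperature | detection = AMC fluorescence 355/460 nm | read-out basis = percent inhibition | controls = no-proteasome and no-compound wells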
# Hits are given with their value; - = inactive; . = no result shown.
SMILES,GSTO1 inh,PAD4 inh,TDP2 absorb,HKDC1 inhibitor,Fh CTSL1 inh,UCH37 inh
O=C(NN=Cc1cccc(F)c1)c1c(O)c2ccccc2[nH]c1=O,.,.,.,.,.,-
O=C(Cc1cccs1)Nc1nnc(Cc2ccccc2)s1,-,-,-,-,-,-
COc1cc(/C=C2\C(=O)ON=C2c2ccc(Cl)cc2)ccc1O,-,-,-,-,-,-
Cc1ccc(S(=O)(=O)N2CCCC2)cc1C(=O)NCc1ccccn1,-,-,-,-,-,-
CN(C(=O)c1ccc(NC(=O)Cc2cccc(NC(=O)C3CCN(C(=O)C4CCCC4)CC3)c2)cc1)C1CCCC1,.,-,-,-,.,22
COCCCNC(=O)c1ccc2c3c(onc13)-c1ccccc1C2=O,44,-,.,-,22,24
O=C1C(Cl)=C(N2CCOCC2)C(=O)N1c1ccccc1F,-,-,-,-,30,-
COc1ccc(C=NNC(=O)c2cccc(Br)c2)cc1Cn1cc(Cl)cn1,.,.,.,.,.,-
COc1cc(C=NNC(=O)C2C3CCCCC32C)cc(Br)c1O (centres undefined),.,.,.,.,.,-
Cc1occc1C(=O)NN=Cc1c[nH]c2ccccc12,.,.,.,.,.,-
O=C1Nc2ccccc2C12OC1CCCCC1O2 (centres undefined),-,-,-,-,-,-
COc1ccc(NC(=O)c2cccnc2NCCc2ccccc2)cc1,-,-,-,-,44,-
O=C(NN=Cc1cccn1-c1ccccc1)c1ccncc1,.,.,.,.,.,-
Cc1oc(-c2cccc(Cl)c2)nc1CS(=O)(=O)CC(=O)NCCN1CCCC1,-,-,-,-,90,-
COc1ccc(/C(C)=N/OC/C(O)=C(\C#N)c2nc3ccccc3[nH]2)c(OC)c1,37,-,-,-,-,.
CC(=O)N(c1cccc(C)c1)C1SC(=O)N(c2ccccc2)C1=O (centres undefined),-,-,-,-,-,-
O=c1[nH]c(/C=C/c2ccccc2Cl)c([N+](=O)[O-])c(=O)[nH]1,.,.,-,-,.,-
O=S(=O)(c1cnc(Cl)c(Br)c1)N1CCc2ccccc21,45,-,-,-,-,-
CN(C)C(=S)Nn1c(-c2ccccc2)nc2ccccc2c1=O,-,-,-,-,-,25
CN1C=C/C(=C\c2cc[n+](C)c3ccccc23)c2ccccc21,.,.,28,-,.,-
CCN(CC)S(=O)(=O)c1cccc(NC(=O)COC(=O)CNC(=O)c2cccc(F)c2)c1,-,-,-,-,18,-
COc1ccccc1C(C)=NNC(=O)c1nnn(-c2nonc2N)c1C(C)C,.,.,.,.,.,-
CC(=O)Nc1ccc(NC(=O)Cn2nc(C(=O)Nc3ccc(C)cc3)ccc2=O)cc1,-,-,-,-,47,-
Cc1nc2ccccc2c(=O)n1N=Cc1ccccc1F,.,.,.,.,.,-
Cc1cc(C(=O)NP(=O)(N2CCOCC2)N2CCOCC2)c(C)n1-c1ccc(Br)cc1,-,-,-,-,-,-
SMILES,GSTO1 inh,PAD4 inh,TDP2 absorb,HKDC1 inhibitor,Fh CTSL1 inh,UCH37 inh
COC(=O)c1c(NC(=O)C(=O)NCCCN2CCOCC2)sc2c1CCC2,-,-,-,-,23.3,-
Cc1ccc(CN2CCN(CC(=O)NN=Cc3ccccc3F)CC2)cc1,.,.,.,.,.,-
COCCNC(=O)C(=O)NN=Cc1ccc(C(=O)OC)cc1,.,.,.,.,.,-
O=C1CSC(c2cccc([N+](=O)[O-])c2)N1c1c(F)cccc1F (centres undefined),-,-,-,-,20,-
Nc1ccc2c(c1)-c1ccccc1S(=O)(=O)N2,37,-,-,-,-,-
COc1ccc(C(=O)N/C(=C\c2ccc(Cl)cc2)C(=O)NCC2CCCO2)cc1 (centres undefined),-,-,-,-,17,-
COc1ccc([N+](=O)[O-])cc1NC(=O)c1ccc(Br)s1,-,-,-,-,17.7,-
Cc1ccccc1-c1nnc(SCCOc2ccc3c(C)cc(=O)oc3c2)o1,35.9,-,-,-,-,-
O=C(O)CCN1C(=O)/C(=C\c2cccc(Oc3ccccc3)c2)SC1=S,-,-,-,-,-,21
Cc1[nH]c2ccccc2c1/C=N/NC(N)=S,-,-,-,-,92,.
Cc1ccc(S(=O)(=O)N(CCC#N)CCN2CCCC2)cc1,-,-,-,-,78,-
COc1ccc(S(=O)(=O)N2CCC(C(=O)NCCC3=CCCCC3)CC2)cc1C,-,-,-,-,-,22
Nc1nnnn1N=Cc1ccccc1OCc1ccc(Cl)cc1,.,.,.,.,.,-
COc1ccc(CNCCNC(=O)c2cccs2)cc1OC,-,-,-,-,-,-
CCCCNC(=S)N(CCN(CC)CC)Cc1cc2cc3c(cc2[nH]c1=O)OCCO3,-,-,-,-,18,-
CC(C)NC(=O)NC(=O)COC(=O)c1ccc([N+](=O)[O-])cc1Cl,-,-,-,-,-,-
O=C(NN=C(c1ccccc1)c1cccnc1)C(O)(c1ccccc1)c1ccccc1,.,.,.,.,.,-
O=C(NN=Cc1ccccc1F)c1cccc2ccccc12,.,.,.,.,.,-
Cc1nc2ccccc2n1/N=C/c1ccc([N+](=O)[O-])o1,37,-,-,-,-,.
CC(=O)c1c(C)nc(-c2ccc(Cl)cc2)nc1N,-,-,-,-,-,-
COc1c(Br)cc(C=Nn2c(-c3ccccc3)n[nH]c2=S)c(O)c1Br,.,.,.,.,.,-
Cc1c(C(=O)NN=Cc2ccccc2)sc(=S)n1C,.,.,.,.,.,-
Cc1c(C#N)c(O)n(C)c(=O)c1N=Nc1ccc(S(N)(=O)=O)cc1,.,.,-,-,.,-
O=C1Nc2ccccc2C12OCC1(CO2)COC2(OC1)C(=O)Nc1ccccc12 (centres undefined),-,-,-,-,28,-
Cc1ccc(C(=O)NN=C2CCSC2)cc1[N+](=O)[O-],.,.,.,.,.,-
SMILES,GSTO1 inh,PAD4 inh,TDP2 absorb,HKDC1 inhibitor,Fh CTSL1 inh,UCH37 inh
Nc1nnn(CC(=O)NN=Cc2ccco2)n1,.,.,.,.,.,-
COc1cc(CNCCNC(=O)c2cccs2)cc(OC)c1OC,-,-,28,-,-,-
CC(=NNC(=O)c1ccc(CN2CCOCC2)cc1)c1cccc([N+](=O)[O-])c1,.,.,.,.,.,-
CCOC(=O)C1=C(O)c2ccccc2C(=O)/C1=C\c1ccc(C)cc1,-,-,.,67,-,-
O=C(Nc1ccc([N+](=O)[O-])cc1)Nc1ccc2[nH]c(=O)[nH]c2c1,-,-,-,-,-,.
O=C(NN=Cc1ccc(OC(F)F)cc1)c1cc[n+]([O-])cc1,.,.,.,.,.,-
CCCNC(=O)COC(=O)c1ccccc1C(=O)c1ccc(Cl)c([N+](=O)[O-])c1,-,-,-,-,-,-
COc1cc(C=NNc2nc(-c3ccc(S(=O)(=O)N(C)C)cc3)cs2)ccc1O,.,.,.,.,.,-
Cc1nc2ccccc2n1N=Cc1ccc([N+](=O)[O-])o1,.,.,.,.,.,-
O=C(NN=Cc1ccc2c(c1)OCO2)c1ccc(COCC(F)(F)C(F)F)cc1,.,.,.,.,.,-
O=C(O)c1cccc(NC(=S)NN=Cc2ccccn2)c1,.,.,.,.,.,-
